In brackets after ≈: the same amount, converted by molar mass. Each block holds one molecule with its values, some of them ahead of it.
Columns and labels:
Staphylococcus aureus [1] = test: Antimicrobial activity against Staphylococcus aureus; format: functional
[2] = target: Vascular endothelial growth factor receptor 2 (Homo sapiens, UniProt P35968); test: Inhibition of VEGFR2 (unknown origin)
SK-MEL-2 = test: Antiproliferative activity against human SK-MEL-2 cells assessed as growth inhibition incubated for 48 hrs by SRB method; format: functional
Summary of the method: (§1)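 NCI-60 five-dose screen at 0.01, 0.1, 1, 10 and 100 μM, triplicate wells per dose. Cells were in RPMI 1640 with 5% FBS and 2 mM L-glutamine, pre-grown 24 h and then treated for 48 h at 37 °C. Read-out was TCA fixation and SRB absorbance at 515 nm.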

SF-268 = test: Antiproliferative activity against human SF-268 cells assessed as growth inhibition incubated for 48 hrs by SRB method; format: functional; summary of the method: as §1
MCF7 [3] = test: Antiproliferative activity against human MCF7 cells assessed as growth inhibition at 10 uM incubated for 48 hrs by SRB method; format: functional; conditions: read-out: GI
Summary of the method: (§2)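 NCI-60 one-dose screen at 10 μM. Cells were grown in RPMI 1640 with 5% FBS and 2 mM L-glutamine and plated at 5000–40 000 cells/well for 24 h. Drug exposure was 48 h at 37 °C, 5% CO2. Cells were fixed with TCA, stained with 0.4% SRB and read at 515 nm. Growth is expressed as percent of untreated control and time-zero plates.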

PC-3 = test: Antiproliferative activity against human PC-3 cells assessed as growth inhibition incubated for 48 hrs by SRB method; format: functional; summary of the method: as §1
A549 = test: Antiproliferative activity against human A549 cells assessed as growth inhibition at 10 uM incubated for 48 hrs by SRB method; format: functional; conditions: read-out: GI; summary of the method: as §2
LOX IMVI = test: Antiproliferative activity against human LOX IMVI cells assessed as growth inhibition at 10 uM incubated for 48 hrs by SRB method; format: functional; conditions: read-out: GI; summary of the method: as §2
Candida albicans = test: Antimicrobial activity against Candida albicans ATCC 10231 by broth microdilution method
HOP-92 [4] = test: Antiproliferative activity against human HOP-92 cells assessed as growth inhibition at 10 uM incubated for 48 hrs by SRB method; format: functional; conditions: read-out: GI; summary of the method: as §2
M14 = test: Antiproliferative activity against human M14 cells assessed as growth inhibition incubated for 48 hrs by SRB method; format: functional; summary of the method: as §1
OVCAR-8 = test: Antiproliferative activity against human OVCAR-8 cells assessed as growth inhibition incubated for 48 hrs by SRB method; format: functional; summary of the method: as §1
UACC-62 = test: Antiproliferative activity against human UACC-62 cells assessed as growth inhibition incubated for 48 hrs by SRB method; format: functional
Summary of the method: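 NCI-60 five-dose screen at 0.01, 0.1, 1, 10 and 100 μM, triplicate wells per dose. Cells grown in RPMI 1640/5% FBS, preincubated 24 h, then exposed 48 h at 37 °C. TCA fixation, SRB stain, A515.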

HOP-92 [5] = test: Antiproliferative activity against human HOP-92 cells assessed as growth inhibition incubated for 48 hrs by SRB method; format: functional; summary of the method: as §1
CAKI-1 = test: Antiproliferative activity against human CAKI-1 cells assessed as growth inhibition incubated for 48 hrs by SRB method; format: functional; summary of the method: as §1
SK-MEL-28 = test: Antiproliferative activity against human SK-MEL-28 cells assessed as growth inhibition incubated for 48 hrs by SRB method; format: functional; summary of the method: as §1
SF-295 = test: Antiproliferative activity against human SF-295 cells assessed as growth inhibition incubated for 48 hrs by SRB method; format: functional; summary of the method: as §1
SNB-75 = test: Antiproliferative activity against human SNB-75 cells assessed as growth inhibition incubated for 48 hrs by SRB method; format: functional; summary of the method: as §1
EKVX = test: Antiproliferative activity against human EKVX cells assessed as growth inhibition incubated for 48 hrs by SRB method; format: functional; summary of the method: as §1
NCI-H23 = test: Antiproliferative activity against human NCI-H23 cells assessed as growth inhibition incubated for 48 hrs by SRB method; format: functional; summary of the method: as §1
UACC-257 = test: Antiproliferative activity against human UACC-257 cells assessed as growth inhibition incubated for 48 hrs by SRB method; format: functional; summary of the method: as §1
786-0 = test: Antiproliferative activity against human 786-0 cells assessed as growth inhibition at 10 uM incubated for 48 hrs by SRB method; format: functional; conditions: read-out: GI; summary of the method: as §2
NCI-H226 = test: Antiproliferative activity against human NCI-H226 cells assessed as growth inhibition at 10 uM incubated for 48 hrs by SRB method; format: functional; conditions: read-out: GI; summary of the method: as §2
SN12C = test: Antiproliferative activity against human SN12C cells assessed as growth inhibition incubated for 48 hrs by SRB method; format: functional; summary of the method: as §1
Escherichia coli = test: Antimicrobial activity against Escherichia coli ATCC 25922 by broth microdilution method
DU-145 = test: Antiproliferative activity against human DU-145 cells assessed as growth inhibition at 10 uM incubated for 48 hrs by SRB method; format: functional; conditions: read-out: GI; summary of the method: as §2
MDA-MB-468 [6] = test: Antiproliferative activity against human MDA-MB-468 cells assessed as growth inhibition incubated for 48 hrs by SRB method; format: functional; summary of the method: as §1
HOP-62 = test: Antiproliferative activity against human HOP-62 cells assessed as growth inhibition at 10 uM incubated for 48 hrs by SRB method; format: functional; conditions: read-out: GI; summary of the method: as §2
SK-OV-3 = test: Antiproliferative activity against human SK-OV-3 cells assessed as growth inhibition at 10 uM incubated for 48 hrs by SRB method; format: functional; conditions: read-out: GI; summary of the method: as §2
UO-31 = test: Antiproliferative activity against human UO-31 cells assessed as growth inhibition at 10 uM incubated for 48 hrs by SRB method; format: functional; conditions: read-out: GI
Summary of the method: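 NCI-60 one-dose screen at 10 μM. Cells grown in RPMI 1640 with 5% FBS and 2 mM L-glutamine, plated at 5000–40 000 cells/well and preincubated 24 h at 37 °C, 5% CO2. Drug exposure 48 h. Fixed with TCA and stained with 0.4% SRB, absorbance read at 515 nm. Percent growth calculated against untreated control and time-zero plates.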

NCI/ADR-RES = test: Antiproliferative activity against human NCI-ADR-RES cells assessed as growth inhibition at 10 uM incubated for 48 hrs by SRB method; format: functional; conditions: read-out: GI; summary of the method: as §2
MDA-MB-468 [7] = test: Antiproliferative activity against human MDA-MB-468 cells assessed as growth inhibition at 10 uM incubated for 48 hrs by SRB method; format: functional; conditions: read-out: GI; summary of the method: as §2
MCF7 [8] = test: Antiproliferative activity against human MCF7 cells assessed as growth inhibition incubated for 48 hrs by SRB method; format: functional; summary of the method: as §1
U-251 = test: Antiproliferative activity against human U-251 cells assessed as growth inhibition at 10 uM incubated for 48 hrs by SRB method; format: functional; conditions: read-out: GI; summary of the method: as §2
BT-549 = test: Antiproliferative activity against human BT-549 cells assessed as growth inhibition at 10 uM incubated for 48 hrs by SRB method; format: functional; conditions: read-out: GI; summary of the method: as §2
Staphylococcus aureus [9] = test: Antimicrobial activity against Staphylococcus aureus ATCC 29213 by broth microdilution method

Vascular endothelial growth factor receptor 2, sequence (P35968 whole entry): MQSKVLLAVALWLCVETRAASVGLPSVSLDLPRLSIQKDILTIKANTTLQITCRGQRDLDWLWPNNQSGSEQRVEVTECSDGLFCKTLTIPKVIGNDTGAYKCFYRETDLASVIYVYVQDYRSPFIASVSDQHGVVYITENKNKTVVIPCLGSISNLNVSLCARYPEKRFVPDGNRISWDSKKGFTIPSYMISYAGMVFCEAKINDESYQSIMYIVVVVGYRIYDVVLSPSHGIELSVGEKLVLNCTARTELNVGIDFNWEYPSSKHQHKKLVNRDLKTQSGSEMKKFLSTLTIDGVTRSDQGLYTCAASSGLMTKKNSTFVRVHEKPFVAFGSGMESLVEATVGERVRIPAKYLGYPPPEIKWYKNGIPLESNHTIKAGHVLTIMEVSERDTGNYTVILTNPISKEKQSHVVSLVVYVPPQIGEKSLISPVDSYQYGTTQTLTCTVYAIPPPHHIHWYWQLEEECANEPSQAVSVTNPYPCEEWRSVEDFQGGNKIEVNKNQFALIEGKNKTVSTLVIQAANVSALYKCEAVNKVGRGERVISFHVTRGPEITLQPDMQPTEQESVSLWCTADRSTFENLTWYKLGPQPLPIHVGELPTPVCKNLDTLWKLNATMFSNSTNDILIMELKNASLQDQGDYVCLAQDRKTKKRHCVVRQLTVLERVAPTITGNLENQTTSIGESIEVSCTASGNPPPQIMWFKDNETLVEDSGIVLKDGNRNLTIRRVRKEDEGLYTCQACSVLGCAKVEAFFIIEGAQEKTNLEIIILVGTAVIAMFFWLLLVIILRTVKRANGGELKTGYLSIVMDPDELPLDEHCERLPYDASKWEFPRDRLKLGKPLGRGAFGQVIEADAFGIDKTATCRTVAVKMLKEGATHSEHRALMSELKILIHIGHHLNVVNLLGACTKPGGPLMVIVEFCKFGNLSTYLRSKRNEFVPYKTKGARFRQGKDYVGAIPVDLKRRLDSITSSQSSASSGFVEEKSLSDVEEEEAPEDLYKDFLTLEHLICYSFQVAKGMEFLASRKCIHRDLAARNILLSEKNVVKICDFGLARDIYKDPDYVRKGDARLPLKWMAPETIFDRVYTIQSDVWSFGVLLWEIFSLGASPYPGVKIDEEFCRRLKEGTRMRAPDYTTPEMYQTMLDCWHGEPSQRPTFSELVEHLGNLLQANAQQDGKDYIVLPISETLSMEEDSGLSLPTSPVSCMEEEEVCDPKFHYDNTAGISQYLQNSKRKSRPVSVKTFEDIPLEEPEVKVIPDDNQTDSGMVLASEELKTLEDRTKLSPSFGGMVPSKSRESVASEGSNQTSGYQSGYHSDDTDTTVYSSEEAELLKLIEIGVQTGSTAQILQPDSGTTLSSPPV

Structure (SMILES): N#Cc1ccc(Oc2ccc3cccc(NC(=O)Nc4ccc(Cl)c(C(F)(F)F)c4)c3c2)cc1
MIC (Staphylococcus aureus [1]): 1 mg/L (≈ 2.08 µM)

Structure (SMILES): O=C(Nc1ccc(-c2ccc(=O)[nH]n2)cc1)Nc1ccc(Cl)c(C(F)(F)F)c1
IC50 [2]: 1.8 µM
MIC (Staphylococcus aureus [1]): > 128 mg/L

Structure (SMILES): N#Cc1ccc(Oc2cccc(NC(=O)Nc3ccc(Cl)c(C(F)(F)F)c3)c2)cc1Cl
MIC (Staphylococcus aureus [1]): 0.5 mg/L (≈ 1.07 µM)

Structure (SMILES): O=c1ccc(/C=C/c2ccc(NC(=S)Nc3cccc(Br)c3)cc2)n[nH]1
GI50 (SK-MEL-2): 1.86 µM
GI50 (SF-268): 2.82 µM
inhibition of growth at 10 µM (MCF7 [3]): 72.7%
GI50 (PC-3): 3.63 µM
inhibition of growth at 10 µM (A549): 74%
inhibition of growth at 10 µM (LOX IMVI): 88.8%
MIC (Candida albicans): 512 mg/L (≈ 1200 µM)
inhibition of growth at 10 µM (HOP-92 [4]): 100%
GI50 (M14): 2.57 µM
GI50 (OVCAR-8): 3.47 µM
GI50 (UACC-62): 2.34 µM
GI50 (HOP-92 [5]): 2.51 µM
GI50 (CAKI-1): 2.57 µM
GI50 (SK-MEL-28): 2 µM
GI50 (SF-295): 2.69 µM
GI50 (SNB-75): 3.98 µM
GI50 (EKVX): 3.54 µM
GI50 (NCI-H23): 3.54 µM
GI50 (UACC-257): 3.24 µM
inhibition of growth at 10 µM (786-0): 88.2%
inhibition of growth at 10 µM (NCI-H226): 88.2%
GI50 (SN12C): 3.02 µM
MIC (Escherichia coli): 512 mg/L (≈ 1200 µM)
inhibition of growth at 10 µM (DU-145): 91.5%
GI50 (MDA-MB-468 [6]): 1.66 µM
inhibition of growth at 10 µM (HOP-62): 98.1%
inhibition of growth at 10 µM (SK-OV-3): 82.6%
inhibition of growth at 10 µM (UO-31): 76.2%
inhibition of growth at 10 µM (NCI/ADR-RES): 85.7%
inhibition of growth at 10 µM (MDA-MB-468 [7]): 88.1%
GI50 (MCF7 [8]): 2.44 µM
inhibition of growth at 10 µM (U-251): 100%
inhibition of growth at 10 µM (BT-549): 95.5%
MIC (Staphylococcus aureus [9]): 128 mg/L (≈ 300 µM)

Next, values leading:

MIC (Staphylococcus aureus [1]): 0.06 mg/L (≈ 0.143 µM)
Structure (SMILES): O=C(NC(=S)Nc1ccc(Cl)cn1)c1ccc(N2CCCCC2)c([N+](=O)[O-])c1

MIC (Staphylococcus aureus [1]): 0.5 mg/L (≈ 1.28 µM)
Structure (SMILES): O=C(Nc1ccc(Oc2ccc(=O)[nH]n2)cc1)Nc1ccc(Cl)c(Cl)c1

— ChEMBL document CHEMBL6083209, “Pyridazinone-based derivatives as anticancer agents endowed with anti-microbial activity: molecular design, synthesis, and biological investigation” (RSC Med Chem, 2024)
